The target in assay [1] is T1, Dopamine receptor (Bos taurus) (UniProt Q95136+P20288). Description: In vitro ability to enhance the binding of [3H]ADTN to dopamine receptor obtained from bovine caudate membranes at a concentration of 10E-9 M. An outline of the steps: (§1)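 Striatal synaptosomal membranes from bovine caudate incubated with [3H]ADTN with or without (control) peptide at 10^-12–10^-4 M, in triplicate, 37°C for 10 min, no preincubation; filtered, filters counted by liquid scintillation. Nonspecific binding defined with 10 μM (+)-butaclamol. Result expressed as percent enhancement over control; average ± SEM of three or four experiments; unpaired t-test on dpm.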

The target of assay [2] is T1, Dopamine receptor (Bos taurus). Description: In vitro ability to enhance the binding of [3H]ADTN to dopamine receptor obtained from bovine caudate membranes at a concentration of 10E-12 M. An outline of the steps: as §1
The target is the same in assay [3]. Description: In vitro ability to enhance the binding of [3H]ADTN to dopamine receptor obtained from bovine caudate membranes at a concentration of 10E-6 M. An outline of the steps:
as §1

The target is the same in assay [4]. Description: In vitro ability to enhance the binding of [3H]ADTN to dopamine receptor obtained from bovine caudate membranes at a concentration of 10E-5 M. Put shortly: as §1
For assay [5] the target is unchanged. The experiment in a line: In vitro ability to enhance the binding of [3H]ADTN to dopamine receptor obtained from bovine caudate membranes at a concentration of 10E-4 M. Put shortly:
as §1

The target is the same in assay [6]. The experiment in a line: In vitro ability to enhance the binding of [3H]ADTN to dopamine receptor obtained from bovine caudate membranes at a concentration of 10E-10 M. An outline of the steps:
as §1

Assay [7] shares this target. Description: In vitro ability to enhance the binding of [3H]-ADTN to dopamine receptor obtained from bovine caudate membranes at a concentration of 10E-7 M. Put shortly: as §1
For assay [8] the target is unchanged. The experiment in a line: In vitro ability to enhance the binding of [3H]ADTN to dopamine receptor obtained from bovine caudate membranes at a concentration of 10E-8 M. An outline of the steps:
as §1

Assay [9] has the same target. Description: In vitro ability to enhance the binding of [3H]-ADTN to dopamine receptor obtained from bovine caudate membranes at a concentration of 10E-11 M. An outline of the steps:
as §1

Residues, ends and D or L forms follow the SMILES beside them.

With `NC(=O)CN1C[C@H](NC(=O)C2CCCN2)C1=O` (some centres not stated), the Increase in assay [1] was found to be 3.9%; in [2], 1.5%; in [3] it was 27%; in assay [4], 22%; in assay [5], 9.5%; in assay [6], 2.5%. For the same compound, the Increase in [7] was determined as 8%; in assay [8], 5%.
With `CC(C)C[C@H](NC(=O)[C@@H]1CCCN1)C(=O)NCC(N)=O` (H-Pro-Leu-Gly-NH2), the Increase in [3] worked out at 27%.
With `NC(=O)CN1CCC[C@@H](NC(=O)C2CCCN2)C1=O` (some centres not stated), the Increase in [1] stood at 4%; in [2], 2%; in [3], 43%; in [4], 18%; in assay [9], 4%; in [6], 3%. In addition, the Increase in assay [7] was 16%; in assay [8], 11%.
For `NC(=O)CN1CCCC[C@@H](NC(=O)C2CCCN2)C1=O` (some centres not stated), the Increase came out at 30% in assay [1]; 61% in [3]; 27% in assay [4]; 17% in assay [5]; 8% in assay [9]; 15% in assay [6]. Moreover, the Increase worked out at 38% in assay [7] and 35% in [8].
In the case of `NC(=O)CN1OC[C@H](NC(=O)C2CCCN2)C1=O` (some centres not stated), the Increase was determined as 6.8% in assay [1]; 2% in assay [2]; 54% in assay [3]; 37% in assay [4]; 7% in assay [5]; 2% in assay [9]. The results for the Increase in assay [6], in assay [7] and in assay [8] were 2.5%, 30% and 14%, respectively.
As to `NC(=O)CN1CC[C@H](NC(=O)C2CCCN2)C1=O` (some centres not stated), the Increase was found to be 23% in assay [1]; 2.2% in assay [2]; 2.8% in assay [3]; 1.6% in assay [4]; 1.4% in assay [5]; 12% in [9]. Moreover, the Increase worked out at 24.4% in assay [6], 5.6% in assay [7] and 9.2% in [8].
As for `NC(=O)CN1C(=O)C[C@H](NC(=O)C2CCCN2)C1=O` (some centres not stated), the Increase stood at 4.6% in [1]; 4% in assay [2]; 38% in assay [3]; 33% in assay [4]; 13% in assay [5]; 5.5% in assay [9]. Also, the Increase was 3.3% in [6], 42% in assay [7] and 13.5% in [8].
